The test system of data set [1] is Staphylococcus aureus. The experiment in a line: Antibacterial activity against Staphylococcus aureus ATCC 29213 assessed as reduction in bacterial growth incubated for 24 hrs by turbidity based analysis. It is filed as functional. The gist of the method: (§1)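 Broth microdilution in Mueller–Hinton broth. Agents start from 4.5% stocks and are diluted two-fold in deionized water. Final well range is 22.5 to 0.02 mg/mL; inoculum is about 5.0×10^5 CFU/mL from 18–24 h SBA colonies. Plates are incubated 18–24 h at 37 °C in ambient air at 100 rpm. MIC is the lowest concentration giving a clear well on mirrored 3X visual reading.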

In data set [2] the test system is Pseudomonas aeruginosa. The experiment in a line: Antibacterial activity against Pseudomonas aeruginosa ATCC 27853 assessed as reduction in bacterial growth incubated for 24 hrs by turbidity based analysis. Type of data set: functional. The gist of the method: as §1
The subject of data set [3] is Escherichia coli. The experiment in a line: Antibacterial activity against Escherichia coli ATCC 25922 assessed as reduction in bacterial growth incubated for 24 hrs by turbidity based analysis. Type of data set: functional. The gist of the method: as §1
For data set [4], the system named is Staphylococcus aureus. The experiment in a line: Bactericidal activity against Staphylococcus aureus ATCC 29213 incubated for 24 hrs followed by transferring and culturing on SBA plate and measured after 18 to 24 hrs by agar plate based analysis. Type of data set: functional. As to conditions: time 42-48 hrs. The gist of the method: (§2)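 After 24 h of microdilution (about 5.0×10^5 CFU/mL, Mueller–Hinton broth, 37 °C, 100 rpm), 100 µL from each clear well, including the MIC well, is spread on 5% sheep blood agar. Plates are incubated 18–24 h at 37 °C. MBC is the first concentration giving zero colonies.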

In data set [5] the test system is Pseudomonas aeruginosa. The experiment in a line: Bactericidal activity against Pseudomonas aeruginosa ATCC 27853 incubated for 24 hrs followed by transferring and culturing on SBA plate and measured after 18 to 24 hrs by agar plate based analysis. It is filed as functional. The settings on record: time 42-48 hrs. The gist of the method:
as §2

The test system of data set [6] is Escherichia coli. The experiment in a line: Bactericidal activity against Escherichia coli ATCC 25922 incubated for 24 hrs followed by transferring and culturing on SBA plate and measured after 18 to 24 hrs by agar plate based analysis. Type of data set: functional. The settings on record: time 42-48 hrs. The gist of the method:
as §2

The subject of data set [7] is Staphylococcus aureus. The experiment in a line: Potency index, ratio of MIC of BacDown QAC to MIC of compound for antibacterial activity against Staphylococcus aureus ATCC 29213 assessed as reduction in bacterial growth incubated for 24 hrs by turbidity based analysis. It is filed as functional.
Data set [8] has as its system Pseudomonas aeruginosa. The experiment in a line: Potency index, ratio of MIC of BacDown QAC to MIC of compound for antibacterial activity against Pseudomonas aeruginosa ATCC 27853 assessed as reduction in bacterial growth incubated for 24 hrs by turbidity based analysis. Type of data set: functional.
In data set [9] the test system is Escherichia coli. The experiment in a line: Potency index, ratio of MIC of BacDown QAC to MIC of compound for antibacterial activity against Escherichia coli ATCC 25922 assessed as reduction in bacterial growth incubated for 24 hrs by turbidity based analysis. It is filed as functional.
Data set [10] concerns Staphylococcus aureus. The experiment in a line: Antibacterial activity against Staphylococcus aureus ATCC 29213 assessed as zone of inhibition at 1:128 dilution incubated for 24 hrs by disc diffusion method. It is filed as functional. The gist of the method: (§3)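 Kirby-Bauer disc diffusion. 6 mm paper discs are loaded with 20 µL of the 1:8 (2.81 mg/mL) or 1:128 (0.17 mg/mL) dilution, dried 30 min and stored at 4–8 °C. A lawn of about 5.0×10^5 CFU/mL is swabbed onto Mueller–Hinton agar with the plate spinning. Plates are incubated 24 h at 37 °C and the inhibition zone is measured in mm by digital caliper.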
For orientation: A growth-free zone around the sample is the usual read-out of agar diffusion tests.

The subject of data set [11] is Staphylococcus aureus. The experiment in a line: Antibacterial activity against Staphylococcus aureus ATCC 29213 assessed as zone of inhibition at 1:8 dilution incubated for 24 hrs by disc diffusion method. Type of data set: functional. In short, it runs like this:
as §3

Data set [12] concerns Pseudomonas aeruginosa. The experiment in a line: Antibacterial activity against Pseudomonas aeruginosa ATCC 27853 at 1:8 dilution incubated for 24 hrs by disc diffusion method. Type of data set: functional, organism-based. The gist of the method:
as §3

The subject of data set [13] is Pseudomonas aeruginosa. The experiment in a line: Antibacterial activity against Pseudomonas aeruginosa ATCC 27853 at 1:128 dilution incubated for 24 hrs by disc diffusion method. Type of data set: functional, organism-based. The gist of the method: as §3
Data set [14] deals with Escherichia coli. The experiment in a line: Antibacterial activity against Escherichia coli ATCC 25922 at 1:8 dilution incubated for 24 hrs by disc diffusion method. Type of data set: functional, organism-based. The gist of the method: as §3
The test system of data set [15] is Escherichia coli. The experiment in a line: Antibacterial activity against Escherichia coli ATCC 25922 at 1:128 dilution incubated for 24 hrs by disc diffusion method. Type of data set: functional, organism-based. The gist of the method: as §3
For data set [16], the system named is Erythrocyte. The experiment in a line: Induction of hemolysis in RBC (unknown origin) at lower concentration. Type of data set: cell-based.
In data set [17] the test system is Erythrocyte. The experiment in a line: Induction of hemolysis in RBC (unknown origin) at higher concentration. It is filed as cell-based.

Molecules are shown by their SMILES. Activity calls are given as the source filed them. The calls are words filed in the database; no cut-off is given here. Bounds are passed on as bounds.

A word on the MIC: it is the lowest concentration that inhibits growth of the organism. By MBC is commonly meant the lowest tested concentration that kills the bacteria rather than only halting them. The low end stands for greater bactericidal potency, the high end for weaker bactericidal potency.

As to `CCCCCCCCCCCCCCCC[N+](C)(C)[BH2-][N+](C)(C)Cc1ccccc1.I`, the minimum inhibitory concentration (MIC) with Staphylococcus aureus [1] was found to be 20 µg/mL; in the data set with Pseudomonas aeruginosa [2] it was 170 µg/mL; with Escherichia coli [3] it was 40 µg/mL. Besides, the minimal bactericidal concentration (MBC) is 40 µg/mL in the data set on Staphylococcus aureus [4], 170 µg/mL against Pseudomonas aeruginosa [5] and 40 µg/mL in the data set with Escherichia coli [6]. For the same compound, the results for the Ratio in the data set on Staphylococcus aureus [7], in the data set with Pseudomonas aeruginosa [8] and with Escherichia coli [9] were 4, 8 and 4, respectively. The results for the “inhibition zone (IZ)” value in the data set on Staphylococcus aureus [10] and in the data set with Staphylococcus aureus [11] were 7.6 mm and 14.8 mm, respectively. The result in the data set on Pseudomonas aeruginosa [12], with Pseudomonas aeruginosa [13], in the data set on Escherichia coli [14] and in the data set on Escherichia coli [15] was inactive. Besides, the Activity entry was “Non-Toxic” with Erythrocyte [16] and “Toxic” in the data set on Erythrocyte [17].

On to `CCCCCCCCCCCCCCCC[N+](C)(C)[BH2-][N+](C)(C)C.I`, for which the MIC in the data set with Staphylococcus aureus [1], in the data set on Pseudomonas aeruginosa [2] and in the data set on Escherichia coli [3] was more than 22500 µg/mL each time. Also, the outcome in the data set on Pseudomonas aeruginosa [12], with Pseudomonas aeruginosa [13], with Escherichia coli [14] and in the data set with Escherichia coli [15] was inactive. Further, the figures for the Activity entry with Erythrocyte [16] and in the data set on Erythrocyte [17] were “Non-Toxic” and “Toxic”, respectively.

Values taken from ChEMBL document CHEMBL4732156, “Novel boronium salt exhibits substantial antibacterial activity when compared to a commercial quaternary ammonium disinfectant” (Bioorg Med Chem Lett, 2021).
